Source: PubChem BioAssay
The list is not random: actives were taken first. Their share in the collection is about 3.3%.
ABCB6 inh MLPCN – inhibitors of human ABC transporter ABCB6 | hit rate 0.19% among 360,000 | K562-ABCB6 porphyrin accumulation, flow cytometry, 1 h; hits give low values | AID 602162 | Q9NP58 | fluorescence ratio to DMSO, % at 10 µM;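 active means fluorescence ratio to DMSO below 75%, the collection mean minus 3 SD; inconclusive means too few cells collected in the well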;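 further: signal is porphyrin accumulated inside mitochondria; 100% equals median channel fluorescence of DMSO control wells; lower ratio means ABCB6 inhibition with less porphyrin fluorescence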
Myeloid diff MLP – promotes myeloid progenitor differentiation; ER-HoxA9 myeloid progenitors, lysozyme-GFP differentiation, flow cytometry; hit rate 1% among 360,000; AID 624256; calls only at 10 µM;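 active means normalized GFP-positive differentiation at or above the plate's own cutoff, the solvent-only control mean plus 3 SD; inconclusive means no clear call, values can overlap the other calls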;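 further: cells exposed to compound for four days before flow analysis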
Arrestin-AP2 inh – inhibitors of human beta-arrestin and AP2 interaction; FITC-arrestin peptide / GST-AP2 beads, flow cytometry; AP2 beta2 appendage carries R879A mutation; inhibition, % at 10 µM; hit rate 0.31% among 340,000; AID 504490;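 active means inhibition above a set limit, near 3 SD of compounds lacking own fluorescence, cut at about 54% in these data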;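 further: plate controls were DMSO wells for no effect and 5 µM unlabelled arrestin peptide for full effect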
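Test system: GST-tagged AP2 beta2-adaptin appendage (R879A) on 4 µm glutathione beads; also added: fluorescein-tagged arrestin peptide at 50 nM final; timing: 12 min plus 1 h, RT; signal: flow cytometry, FL1 (488/535 nm); read-out: percent drop in bead-associated FITC signal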
Exocytosis inh – blocks lytic granule exocytosis; inhibition, % at 10 µM; TALL-104 LAMP-1 surface exposure, flow cytometry; cells stimulated with thapsigargin and PMA; AID 651702; hit rate 0.66% among 360,000;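 active means inhibition above about 55%, limit read from the data; inconclusive means no clear call, values can overlap the other calls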
ATG4B inhibitor – inhibitors of human ATG4B cysteine protease | hit rate 0.51% among 340,000 | inhibition, % at 8.33 µM | ATG4B cleavage of LC3-PLA2, NBD-HPC fluorescence, 1 h | Q9Y4P1 | AID 504462; in the data active means inhibition above about 40%
Target sequence (Q9Y4P1 whole entry, looked up): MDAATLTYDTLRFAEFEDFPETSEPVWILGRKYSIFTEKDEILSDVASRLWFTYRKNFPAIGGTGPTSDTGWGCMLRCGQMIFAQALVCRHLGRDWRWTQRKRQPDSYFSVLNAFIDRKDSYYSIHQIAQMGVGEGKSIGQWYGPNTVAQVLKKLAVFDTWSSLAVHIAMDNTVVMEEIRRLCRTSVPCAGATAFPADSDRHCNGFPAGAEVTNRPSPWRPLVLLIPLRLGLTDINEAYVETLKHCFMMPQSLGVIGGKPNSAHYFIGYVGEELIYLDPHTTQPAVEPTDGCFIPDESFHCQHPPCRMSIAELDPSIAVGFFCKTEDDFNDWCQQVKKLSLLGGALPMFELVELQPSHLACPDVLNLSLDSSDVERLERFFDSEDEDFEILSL
NRP1-CendR mod – modulators of CendR peptide binding to human neuropilin-1 | inhibition, % at 25 µM | hit rate 0.85% among 360,000 | O14786 | FAM-RPARPAR peptide binding to NRP-1, fluorescence polarization | AID 602438;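 active means inhibition or corrected inhibition above about 18%, plus a signal ratio from 0.5 to 1.5, limit read from the data, passing the limit was not always enough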
Active calls of the source: *; i = inactive; ? = inconclusive; · = no result given; + = active, no number.

SMILES	ABCB6 inh MLPCN	Myeloid diff MLP	Arrestin-AP2 inh	Exocytosis inh	ATG4B inhibitor	NRP1-CendR mod
CCN1C(=O)C(C(=O)Nc2ccc(OC)cc2)C2CC1(C)Oc1ccccc12 (stereo unspecified)	102.0	i	-7.7	-0.2	4.8	17.8
CCN(C(=O)COC(=O)c1cc(S(=O)(=O)N2CCOCC2)ccc1F)C1CCS(=O)(=O)C1 (stereo unspecified)	105.0	i	-10.5	-6.5	-2.2	9.8
Cc1csc(SC(C)C(=O)NCc2ccc3c(c2)OCO3)n1 (stereo unspecified)	107.0	i	-8.8	1.3	-5.9	25.6*
COc1ccc(NC(=S)NNC(=O)CCn2cc([N+](=O)[O-])cn2)cc1	100.0	i	-1.8	-5.8	-6.3	30.3*
C=CCNc1nc2cc(-c3ccc(C(=O)N4CCOCC4)cc3)sc2c(=O)n1C	97.0	i	·	-2.1	·	-7.9
C[C@H](CO)N1C[C@H](C)[C@@H](CN(C)Cc2cccc(O)c2)OCc2cnnn2CCCC1=O	98.0	i	·	2.6	·	-2.4
COCCNC(=O)c1ccccc1NC(=O)c1ccc(OC)c(OC)c1	103.0	+	11.3	-0.3	-10.2	13.4
O=C1C=C(c2cccc3c2Oc2ccccc2S3)C[C@@H](c2ccc(Cl)cc2)C1	96.0	i	0.5	10.0	-5.5	29.2*
O=C(NCCO)c1ccc2c(c1)S(=O)(=O)c1ccccc1C2=O	100.0	i	-8.1	-17.6	-10.1	22.5*
CC(Oc1ccc(Br)cc1)C(=O)Nc1nnc(C2CC2)s1 (stereo unspecified)	92.0	i	-13.9	4.1	-3.0	-10.1
CCCN1CCc2c(sc(NC(=O)c3ccc(S(=O)(=O)N(C)c4ccccc4)cc3)c2C(N)=O)C1	118.0	+	6.0	-2.3	-2.5	-90.3
CCCNC(=O)c1cc(C)no1	94.0	i	-1.3	4.7	-5.8	25.3*
CC(=O)N1C[C@H]2CON(C)[C@H]2C[C@H]1c1cccc(-c2ccc(C#N)cc2)c1	98.0	i	·	-4.5	·	-2.9
CN1CCN(C(=O)CSc2nc(-c3cccs3)cc(-c3cccs3)c2C#N)CC1	98.0	+	2.3	13.5	-15.0	-18.1
CSc1nc(SCC(=O)NCc2ccco2)c2c3c(sc2n1)CN(C)CC3	72.0*	i	15.5	0.6	-1.4	-7.4
CC(=O)Nc1ccccc1OCC(=O)N(Cc1ccccc1)C(C)C	96.0	+	6.5	-5.6	-4.2	38.5*
COc1ccc(S(=O)(=O)n2nc(-n3c(C)ccc3C)c3c(F)cccc32)cc1OC	91.0	i	16.1	-3.9	13.9	-6.2
CC(=O)Nc1ccc(C=NNC(=O)CCCC(=O)NN=Cc2ccc(NC(C)=O)cc2)cc1	94.0	i	-2.6	-5.6	1.6	10.4
Cc1sc2ncnc(N3CCC(C(=O)NNC(=O)COc4ccc(Cl)cc4)CC3)c2c1C	96.0	i	-8.7	4.1	-7.3	3.9
CCC1=NN(C(=O)c2ccc(Br)cc2)C(O)(c2ccccc2)C1 (stereo unspecified)	94.0	i	-18.9	1.2	1.9	-9.2
O=S(=O)(c1cccs1)N1CCN(c2ccc(O)cc2)CC1	90.0	+	36.0	-0.2	-2.3	9.3
CC(C)CCNC(=O)CN(C(=O)CCC(=O)Nc1nccs1)C1CCCCC1	96.0	i	2.0	-0.4	-2.1	2.5
CC(=O)NCCCc1nc2ccccc2n1Cc1ccccc1F	99.0	i	-3.5	14.3	26.9	1.9
Cc1nc2ccsc2c(=O)n1-c1ccc(Cl)cc1	100.0	i	-9.9	3.1	9.3	-0.6
O=C(CN1C(=O)c2ccccc2S1(=O)=O)NCCSCc1c(F)cccc1Cl	89.0	i	3.5	-12.9	-0.5	24.1*
Cc1cc(C)cc(NC(=O)CSc2nncn2-c2ccccn2)c1	98.0	i	19.1	2.5	-11.3	-1.7
